The source made the active and inactive calls. The calls are words filed in the database; no cut-off is given here.
Tests used:
Human alphaherpesvirus 1 [1] = test: Antiviral activity against Herpes simplex virus type 1 infected in mouse assessed as mean survival time at 200 mg/kg, sc tid administered for 4 days (reference value: 8.3 days); format: functional; details: route subcutaneous
[2] = Immunosuppressive activity in C57B1/6 mouse spleen effector T cells assessed as recovery of number of T cell required to give 50% lysis of 25 X 10^3 DBA/2 mouse [51Cr]-labeled P815 cells treated on day 4 of 5 days culture system measured after day 5 by [51Cr] release assay in presence of B6D2(F1) mouse spleen cells relative to control; format: functional
Procedure, shortened: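 Alloantigen coculture was the same: C57B1/6 spleen cells plus B6D2F1 stimulator cells, 5 days at 37 °C. Here compound was added on day 4 rather than at culture start. On day 5, cells were pooled and assayed against 51Cr-P815 targets for 3 h. Lytic units (cells giving 50% lysis of 25 × 10^3 targets) recovered per culture were expressed as percent of control.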

[3] = Immunosuppressive activity in H-2d alloantigen-sensitized C57B1/6 (H-2b) mouse spleen effector T cells assessed as inhibition of effector T cell-induced DBA/2 (H-2d) mouse [51Cr]-labeled P815 cell lysis by measuring lysed cells at 100 ug/mL after 4 hrs by [51Cr] release assay relative to control; format: functional
Procedure, shortened: (§1)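 C57B1/6 (H-2^b) mice sensitized ip with 30–50 × 10^6 P815 mastocytoma cells (DBA/2-passaged). Spleens pooled from 5–7 mice taken 10 days later. Effectors mixed 50:1 with 51Cr-labeled P815 targets in RPMI 1640/Hepes with 10% heat-inactivated calf serum plus compound. Incubated 4 h at 37 °C in 83% N2/10% CO2/7% O2. Supernatant 51Cr counted, run in quadruplicate. % specific lysis computed from spontaneous and water-lysis controls, then expressed as % of untreated control.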

Human alphaherpesvirus 1 [4] = test: Antiviral activity against Herpes simplex virus type 1 infected in rabbit kidney monolayer cells assessed as reduction in viral titer at 25 ug/mL relative to control; format: functional
[5] = Immunosuppressive activity in H-2d alloantigen-sensitized C57B1/6 (H-2b) mouse spleen effector T cells assessed as inhibition of effector T cell-induced DBA/2 (H-2d) mouse [51Cr]-labeled P815 cell lysis by measuring lysed cells at 10 ug/mL after 4 hrs by [51Cr] release assay relative to control; format: functional; procedure, shortened: as §1
[6] = Immunosuppressive activity in C57B1/6 mouse spleen effector T cells assessed as ratio of effector T cell to DBA/2 mouse [51Cr]-labeled P815 cell giving 50% specific lysis at 100 ug/mL after 5 days by [51Cr] release assay in presence of B6D2(F1) mouse spleen cells (reference value: 6 no unit); format: functional
Procedure, shortened: (§2)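 Normal C57B1/6 spleen cells (10 × 10^6) cocultured 5 days at 37 °C (83% N2/10% CO2/7% O2) with 0.5 × 10^6 B6D2F1 spleen cells as antigen and compound at 100 μg/mL. Medium was RPMI 1640 with 20% fetal calf serum and gentamycin, using at least 12 cultures per concentration. Pooled cells were then mixed with 51Cr-P815 targets at various ratios (≥3 replicates/ratio) for 3 h at 37 °C. Lysis was plotted against ratio; lytic unit = cells giving 50% lysis of 25 × 10^3 targets.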

[7] = Immunosuppressive activity in H-2d alloantigen-sensitized C57B1/6 (H-2b) mouse spleen effector T cells assessed as inhibition of effector T cell-induced DBA/2 (H-2d) mouse [51Cr]-labeled P815 cell lysis by measuring lysed cells at 1 ug/mL after 4 hrs by [51Cr] release assay relative to control; format: functional; procedure, shortened: as §1
Human alphaherpesvirus 1 [8] = test: Antiviral activity against Herpes simplex virus type 1 infected in mouse assessed as mean survival time at 150 mg/kg, sc tid administered for 4 days (reference value: 8.3 days); format: functional; details: route subcutaneous
Procedure, shortened: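 HSV-1-infected mice dosed subcutaneously three times daily on days 0–4. Vehicle-dosed infected mice served as controls. Read-out was mean survival time in days.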

[9] = Immunosuppressive activity in C57B1/6 mouse spleen effector T cells assessed as inhibition of effector T cell-induced DBA/2 mouse [51Cr]-labeled P815 cell lysis at 100 ug/mL after 5 days by [51Cr] release assay in presence of B6D2(F1) mouse spleen cells relative to control; format: functional; details: C57B1/6, P815, Spleen, 120 h; procedure, shortened: as §2
[10] = Immunosuppressive activity in C57B1/6 mouse spleen effector T cells assessed as effect on number of IgM-anti sheep erythrocyte antibody plaque forming cells per culture at 1 ug/culture after 5 days in presence of sheep erythrocytes (reference value: 6440 +/- 2255 PFC/culture); format: functional
[11] = Cytotoxicity against C57B1/6 (H-2b) mouse spleen effector T cells assessed as decrease in cell number at 1 to 100 ug/mL after 4 hrs relative to control; format: cell-based
[12] = Immunosuppressive activity in C57B1/6 mouse spleen effector T cells assessed as effect on number of IgM-anti sheep erythrocyte antibody plaque forming cells per culture at 100 ug/culture after 5 days in presence of sheep erythrocytes (reference value: 6440 +/- 2255 PFC/culture); format: functional
[13] = Immunosuppressive activity in C57B1/6 mouse spleen effector T cells assessed as effect on number of IgM-anti sheep erythrocyte antibody plaque forming cells per culture at 10 ug/culture after 5 days in presence of sheep erythrocytes (reference value: 6440 +/- 2255 PFC/culture); format: functional
[14] = Cytotoxicity against C57B1/6 mouse spleen effector T cells assessed as decrease in cell number at 100 ug/mL after 5 days relative to control; format: cell-based; details: 120 h
Human alphaherpesvirus 1 [15] = test: Antiviral activity against Herpes simplex virus type 1 infected in rabbit kidney monolayer cells assessed as reduction in viral titer; format: functional, organism-based

Compound | MST (Human alphaherpesvirus 1 [1]) | Activity [2] | Specific lysis, % of untreated control [3] | fold change (FC) (Human alphaherpesvirus 1 [4]) | Specific lysis, % of untreated control [5] | Ratio [6] | Specific lysis as % of untreated control [7] | MST (Human alphaherpesvirus 1 [8]) | inhibition at 100 µg/mL [9] | PFC [10] | Activity [11] | PFC [12] | PFC [13] | Activity [14] | Activity (Human alphaherpesvirus 1 [15])
CN1CN([C@H]2C[C@H](O)[C@@H](CO)O2)C(=O)NC1=O | 18 days | 90% | 73% | 10 | 88% | 7.2 | 90% | – | – | – | – | – | – | – | –
Cn1c(=O)nc2n(c1=O)[C@@H]1O[C@H](CO)[C@@H](O)[C@@H]1O2 | – | 90% | 92% | – | 88% | – | 100% | 5.4 days | 90% | 4227 | Non-toxic | 7107 | 4853 | Non-toxic | –
Cn1c(=O)[nH]c(=O)n([C@@H]2O[C@H](CO)[C@@H](O)[C@@H]2O)c1=O | – | 90% | 93% | – | 98% | – | 94% | – | 84% | 6240 | Non-toxic | 6293 | 5520 | Non-toxic | inactive
CC(=O)OC[C@H]1O[C@@H](n2c(=O)[nH]c(=O)n(C)c2=O)[C@@H](OC(C)=O)[C@@H]1OC(C)=O | – | 90% | 88% | – | 96% | 10.5 | 96% | – | – | 4907 | – | 10040 | 4307 | – | inactive
CC(=O)OC[C@H]1O[C@@H]2[C@@H](Oc3nc(=O)n(C)c(=O)n32)[C@@H]1OC(C)=O | – | 90% | 93% | – | 103% | 8.5 | 95% | – | – | 5240 | – | 8720 | 5933 | – | Active
